How the values were obtained:
[1] = Comparative single-dose PK of teriparatide; type: in vivo, human; conditions: for tlast / Cmax / tmax / AUC0-tlast: single 20 μg/80 μL s.c. dose, N = 51; for tlast: AM ± SD; for Cmax: ELISA; for Cmax / AUC0-tlast: GM (GCV%); for tmax: Median (Minimum, Maximum); for AUC0-tlast: abdomen, PTH(1-34) ELISA
Outline: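 Randomised, double-blind, two-period, two-sequence cross-over in healthy women aged 18–55 y (BMI 18.5–27.0 kg/m2). Single 20 μg/80 μL s.c. abdominal injection of test or reference teriparatide at hour 0, with a 24 h washout. Plasma sampled pre-dose and at 10–240 min. High-sensitivity human PTH(1-34) ELISA. Non-compartmental parameters; ANOVA on ln values; geometric mean test/reference ratios with 94.12% CI (α 0.0294, two-stage design).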

[2] = Safety: treatment emergent adverse events in healthy women; type: in vivo, human; conditions: single 20 μg s.c.; for TEAE: General disorders and administration site conditions: number of subjects (%)
Outline: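 Healthy women received single 20 μg/80 μL s.c. injections in each cross-over period. Monitoring covered physical examinations, vital signs, ECGs, pulse oximetry, adverse events, injection-site reactions and clinical laboratory tests. Adverse events in the washout were assigned to the preceding treatment. Results were summarised per treatment arm as subject counts; Fisher's exact test.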

serum calcium = assay: Serum calcium; type: in vivo, human; conditions: for Serum-corrected calcium Cmax, mean / Serum-corrected calcium tmax, mean / Serum-corrected calcium AUC0-tlast, geom. mean / Serum-corrected calcium Cmax, geom. mean / Serum-corrected calcium AUC0-tlast, median / Serum-corrected calcium Cmax, median / Serum-corrected calcium tmax, median: single 20 μg/80 μL s.c. injection, healthy women, N = 53; for Serum-corrected calcium Cmax, mean / Serum-corrected calcium tmax, mean: arithmetic mean; for Serum-corrected calcium AUC0-tlast, geom. mean / Serum-corrected calcium Cmax, geom. mean: geometric mean
Outline: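 Serum drawn within 2.5 h before dosing and at 120, 180 and 240 min and 6, 8 and 12 h after a single 20 μg/80 μL s.c. dose. Total calcium measured photometrically via the NM-BAPTA complex under alkaline conditions (LLOQ 0.8 mg/dl). Values albumin-corrected as Ca (mmol/L) + ((40 − ALB (g/L)) × 0.02). AUC0-tlast, Cmax and tmax calculated.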

[3] = after at least 12 months of treatment, 20 μg daily s.c. doses; cited from earlier work
[4] = RGB-10/reference, two-stage design
[5] = RGB-10/reference, two-stage design, acceptance range 80.00–125.00%
[6] = geometric mean ratio = 100 * (RGB-10/reference)
[7] = geometric least-squares mean from ANOVA, single 20 μg s.c., healthy women

teriparatide [RGB-10]
bioequivalence conclusion ([1]; 94.12% CIs of GMRs of AUC0-tlast and Cmax within 80–125%): bioequivalent | 94.12% CI of GMR, AUC0-inf [1, 4]: 83.75–96.33% | 94.12% CI of GMR, t1/2 [1, 4]: 83.28–100.29% | 94.12% CI of GMR, AUC0-tlast [1, 5]: 85.20–98.60% | 94.12% CI of GMR, Cmax [1, 5]: 85.51–99.52% | extent, total extent and peak teriparatide exposure (AUC0-tlast, AUC0-inf, Cmax) lower than for the reference ([1]; based on GMR, plasma): 8 to 10% | GMR% AUC0-inf [1, 6]: 89.82% | GMR% AUC0-tlast [1, 6]: 91.66% | GMR% Cmax [1, 6]: 92.25% | GMR% t1/2 [1, 6]: 91.39% | tlast ([1]; healthy women): 2.49 ± 0.729 h | Cmax ([1]; healthy women): 82.4 (40.1%) pg/mL | tmax ([1]; healthy women): 0.334 (0.166, 0.585) h | AUC0-tlast ([1]; healthy women): 91.8 (40.9%) pg*h/mL | half-life shorter than for the reference ([1]; in vivo): 9% | mean CL/F higher than for the reference product ([1]; in vivo): approximately 13% | mean Vz/F compared with the reference ([1]; in vivo): similar | TEAE: General disorders and administration site conditions [2]: 13 (24%) | serious adverse events (SAEs) [2]: no SAEs observed | 95% CIs of the GMR of corrected calcium (serum calcium; RGB-10/reference): 99–101% | GMR of serum calcium AUC (serum calcium; RGB-10/reference): 99.93% | GMR of serum calcium Cmax (serum calcium; RGB-10/reference): 99.87% | median difference of serum calcium tmax (serum calcium; RGB-10 versus reference): 0.001 | Serum-corrected calcium Cmax, mean (serum calcium): 2.35 mmol/L | Serum-corrected calcium tmax, mean (serum calcium): 5.21 h | Serum-corrected calcium AUC0-tlast, geom. mean (serum calcium): 27.59 mmol·h/L | Serum-corrected calcium Cmax, geom. mean (serum calcium): 2.35 mmol/L | Serum-corrected calcium AUC0-tlast, median (serum calcium): 27.56 mmol·h/L | Serum-corrected calcium Cmax, median (serum calcium): 2.34 mmol/L | Serum-corrected calcium tmax, median (serum calcium): 6.00 h

teriparatide [Reference, reference compound]
AUC0-inf, geometric LSM [1, 7]: 0.11566 ng·h/mL | AUC0-tlast, geometric LSM [1, 7]: 0.10086 ng·h/mL | Cmax, geometric LSM [1, 7]: 0.09018 ng/mL | t1/2, geometric LSM [1, 7]: 0.72 h | tlast ([1]; healthy women): 2.58 ± 0.707 h | Cmax ([1]; healthy women): 89.2 (37.1%) pg/mL | tmax ([1]; healthy women): 0.417 (0.167, 0.667) h | AUC0-tlast ([1]; healthy women): 99.0 (35.0%) pg*h/mL | TEAE: General disorders and administration site conditions [2]: 8 (15%) | patients with anti-teriparatide antibodies [3]: 2.8% | Serum-corrected calcium Cmax, mean (serum calcium): 2.35 mmol/L | Serum-corrected calcium tmax, mean (serum calcium): 5.03 h | Serum-corrected calcium AUC0-tlast, geom. mean (serum calcium): 27.61 mmol·h/L | Serum-corrected calcium Cmax, geom. mean (serum calcium): 2.35 mmol/L | Serum-corrected calcium AUC0-tlast, median (serum calcium): 27.56 mmol·h/L | Serum-corrected calcium Cmax, median (serum calcium): 2.34 mmol/L | Serum-corrected calcium tmax, median (serum calcium): 6.00 h
